These results are taken from PMC4543588 (European journal of medicinal chemistry, 2015).

Ends that are not written are not given here.

Data set [1] is described as follows: water solubility. It is filed as physicochemical.
Data set [2] can be described thus: body distribution analysis in chronically treated DIO mice. Format: in vivo, mouse. The note with it: 2.2 mg/kg every 2 days for 28 days. In outline: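 Male DIO C57BL/6 mice were given test compound chronically at 2.2 mg/kg (1603 nmoles/kg) every 2 days for 28 days, then killed. Organs and tissues were harvested, weighed and homogenised in 4 volumes of DMSO/ACN (1:1) with 0.1% TFA, then spun 10 min at 13000 rpm. Supernatants were analysed by triple-quadrupole LC/MS with a methylated analog as internal standard.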

In data set [3] the test system is lysophosphatidic acid (LPA). The experiment in a line: LPA levels in plasma of chronically treated DIO mice. Format: in vivo, mouse. The note with it: 1603 nmoles/kg; every 2 or 4 (NM4A) or 7 days (NM4-C16) for 21 days. In outline: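 Ad libitum-fed male DIO C57BL/6 mice on a 60% kcal-fat diet (n=8/group) received s.c. vehicle or test compound in a phospholipid-based delivery system, 30 min before dark onset. Dosing was 1603 nmoles/kg every 2 or 4 days (2.2 mg/kg) or every 7 days (2.6 mg/kg) for 21 days. Plasma (100 μL) underwent solid-phase extraction and drying at 30–37 °C, then methanol reconstitution. 18:1, 18:2 and 20:4 LPA were quantified by LC-ESI-MS/MS.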

For data set [4] the following is noted: s.c. injection ref 39; cited from earlier work.
Data set [5] deals with human NMU2 (Homo sapiens, UniProt Q9GZQ4). The experiment in a line: cellular calcium signaling assay, HEK293 cells expressing recombinant human NMU2. Format: cell-based. In outline:
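HEK293 cells stably expressing human NMU2 were grown to ~90% confluence on poly-D-lysine, loaded 45 min at 37 °C with 2 μM fluo-4-AM in Krebs'-HEPES-BSA (pH 7.4), then equilibrated 5 min. After ligand addition, fluorescence (ex 485/em 520 nm) was read at 0.5 s intervals. Maximal [Ca2+]i change was fitted by four-parameter logistic for EC50. Emax given as % hNmU Emax; mean ± SEM, n≥4.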

The target of data set [6] is T1, human NMU1 (Homo sapiens, UniProt Q9HB89).
T1 sequence (Q9HB89 1-426): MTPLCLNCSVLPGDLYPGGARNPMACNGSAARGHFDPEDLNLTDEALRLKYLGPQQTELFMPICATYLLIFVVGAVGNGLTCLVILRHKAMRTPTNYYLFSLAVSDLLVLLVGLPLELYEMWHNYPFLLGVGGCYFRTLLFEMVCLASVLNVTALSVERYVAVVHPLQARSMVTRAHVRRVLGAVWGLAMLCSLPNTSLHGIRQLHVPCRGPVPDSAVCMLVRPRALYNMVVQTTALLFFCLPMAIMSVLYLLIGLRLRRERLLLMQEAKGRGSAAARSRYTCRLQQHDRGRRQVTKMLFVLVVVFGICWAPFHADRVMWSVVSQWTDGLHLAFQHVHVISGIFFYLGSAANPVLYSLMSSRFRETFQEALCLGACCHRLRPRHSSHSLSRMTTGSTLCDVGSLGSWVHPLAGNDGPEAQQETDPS
The experiment in a line: cellular calcium signaling assay, HEK293 cells expressing recombinant human NMU1. Format: cell-based. In a few lines: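 HEK293 cells stably expressing human NMU1, grown to ~90% confluence on poly-D-lysine, loaded 45 min at 37 °C with 2 μM fluo-4-AM in Krebs'-HEPES/0.1% BSA (pH 7.4), then equilibrated 5 min. Ligand added; fluorescence (ex 485/em 520 nm) read every 0.5 s. […] Four-parameter logistic fit gave EC50; Emax as % hNmU; n≥4.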

For data set [7] the following is noted: cited from earlier work.

human NMU2, sequence (Q9GZQ4 whole entry): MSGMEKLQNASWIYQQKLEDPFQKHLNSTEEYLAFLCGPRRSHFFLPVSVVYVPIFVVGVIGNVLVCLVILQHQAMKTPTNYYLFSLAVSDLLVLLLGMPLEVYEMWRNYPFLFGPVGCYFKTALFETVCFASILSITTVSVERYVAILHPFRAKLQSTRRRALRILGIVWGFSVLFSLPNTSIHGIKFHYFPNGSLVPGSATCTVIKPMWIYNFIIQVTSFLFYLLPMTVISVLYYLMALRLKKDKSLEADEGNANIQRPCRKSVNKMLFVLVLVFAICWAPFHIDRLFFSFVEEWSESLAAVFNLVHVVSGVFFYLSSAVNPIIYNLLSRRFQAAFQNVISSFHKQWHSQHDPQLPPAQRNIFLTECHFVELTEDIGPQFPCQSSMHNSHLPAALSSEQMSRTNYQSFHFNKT

Consider `CCCCCCCCCCCCCCCCNC(=O)CNCC(=O)NC(C)(C)C(=O)N[C@@H](Cc1ccccc1)C(=O)N[C@@H](CC(C)C)C(=O)N[C@@H](Cc1ccccc1)C(=O)N[C@@H](CCCNC(=N)N)C(=O)N1CCC[C@H]1C(=O)N[C@@H](CCCNC(=N)N)C(=O)N[C@@H](CC(N)=O)C(N)=O` [NM4A, Ida^NHPal-Aib -FL- Phe -Arg- Pro-R-Asn], for which, in data set [1], the “water solubility” value was “limited water solubility”. Also, in data set [2], the “body distribution” value is “highest content of NM4A was detected in the plasma”. The “plasma levels of LPA” value in data set [3] is listed as “does not increase plasma levels of LPA”.
For “NmU: endogenous peptide neuromedin U (FRVDEEFQSPFASQSRGYFLFRPRN-NH2; ends and bridges not checked; UniProt P48645 142-166, looked up)”, in data set [4], the “half-life after subcutaneous (s.c.) injection” value is “less than 5 min”.
Turning to “Pal-Aib -FL- N^MeF -Arg- Pro-R-N^MeN [NM32]”, in data set [5], the “NMU2 Emax at 10 μM as % hNmU Emax” value was 15.2±3.8 % hNmU Emax. Besides, the “NMU1 Emax at 10 μM as % hNmU Emax” value in data set [6] amounted to 19.1±1.2 % hNmU Emax.
Taken in the same sequence, the figures for “Pal-Aib -FL- N^MeF -Arg- Pro-R-N^MeN [NM35]” were 67.0±16.5 % hNmU Emax and 22.9±3.8 % hNmU Emax.
On the same counts, the results for “Pal-Aib -FL- Phe -Arg- Pro-R-Asn-Aib [NM6]” are 60.7±12.1 % hNmU Emax and 40.6±2.2 % hNmU Emax.
Taken in the same sequence, the figures for “Pal-Aib -FL- Phe-N^MeR- Pro-R-N^MeN [NM31]” were 17.9±1.5 % hNmU Emax and 13.8±2.0 % hNmU Emax.
Regarding “Pal-Aib -FL- Phe-N^MeR- Pro-R-N^MeN [NM34]”, the “NMU2 Emax at 10 μM as % hNmU Emax” value in data set [5] is on record as 18.4±3.2 % hNmU Emax. Also, the “NMU1 Emax at 10 μM as % hNmU Emax” value in data set [6] was 19.6±3.2 % hNmU Emax.
On the same counts, the results for “Pal-Aib -FL- α^MeF -Arg- Pro-R-N^MeN [NM33]” are 19.2±2.0 % hNmU Emax and 20.6±1.9 % hNmU Emax.
Taken in the same sequence, the figures for “Pal-Aib -FL- α^MeF -Arg- Pro-R-N^MeN [NM36]” were 28.6±7.9 % hNmU Emax and 15.9±6.6 % hNmU Emax.
For “X(C-Ahx -FL- Phe -Arg- Oic-R-Asn-Ahx-C) [NM12]”, the “NMU2 Emax at 10 μM as % hNmU Emax” value in data set [5] is reported as 70.0±6.0 % hNmU Emax. Also, the “NMU1 Emax at 10 μM as % hNmU Emax” value in data set [6] is reported as 30.00±6.0 % hNmU Emax.
On the same counts, the results for “X(C-Ahx -FL- Phe -Arg- Pro-R-Asn-Ahx-C) [NM11]” are 60.6±11.6 % hNmU Emax and 33.7±0.2 % hNmU Emax.
Taken in the same sequence, the figures for “X(C-Ahx -FL- Phe -Arg- Tic-R-Asn-Ahx-C) [NM13]” were 39.3±8.8 % hNmU Emax and 60.4±13.8 % hNmU Emax.
In the case of semaglutide, the plasma half-life in data set [7] is recorded as 160 h.
